Active and inactive are the calls of the source. The rule behind the calls is not given here.
What was measured:
[1] = target: T1, Bromodomain-containing protein 4 (Homo sapiens, UniProt O60885); test: Inhibition of BRD4 bromodomain 1 (unknown origin) expressed in Escherichia coli Bl21(DE3)-pRARE cells by fluorescence anisotropy
Summary of the method: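 BRD4-D1 ligand displacement read by fluorescence anisotropy, reported as IC50; mean and standard deviation of three independent trials; IC50 above 100 μM reported as >100.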

CREB-binding protein = CREB-binding protein (Homo sapiens, UniProt Q92793); test: Binding affinity to human partial length CREBBP (R1081 to G1197 residues) expressed in bacterial expression system by BROMOscan assay
Chain of CREB-binding protein (Q92793 whole entry, the tested form may be a part): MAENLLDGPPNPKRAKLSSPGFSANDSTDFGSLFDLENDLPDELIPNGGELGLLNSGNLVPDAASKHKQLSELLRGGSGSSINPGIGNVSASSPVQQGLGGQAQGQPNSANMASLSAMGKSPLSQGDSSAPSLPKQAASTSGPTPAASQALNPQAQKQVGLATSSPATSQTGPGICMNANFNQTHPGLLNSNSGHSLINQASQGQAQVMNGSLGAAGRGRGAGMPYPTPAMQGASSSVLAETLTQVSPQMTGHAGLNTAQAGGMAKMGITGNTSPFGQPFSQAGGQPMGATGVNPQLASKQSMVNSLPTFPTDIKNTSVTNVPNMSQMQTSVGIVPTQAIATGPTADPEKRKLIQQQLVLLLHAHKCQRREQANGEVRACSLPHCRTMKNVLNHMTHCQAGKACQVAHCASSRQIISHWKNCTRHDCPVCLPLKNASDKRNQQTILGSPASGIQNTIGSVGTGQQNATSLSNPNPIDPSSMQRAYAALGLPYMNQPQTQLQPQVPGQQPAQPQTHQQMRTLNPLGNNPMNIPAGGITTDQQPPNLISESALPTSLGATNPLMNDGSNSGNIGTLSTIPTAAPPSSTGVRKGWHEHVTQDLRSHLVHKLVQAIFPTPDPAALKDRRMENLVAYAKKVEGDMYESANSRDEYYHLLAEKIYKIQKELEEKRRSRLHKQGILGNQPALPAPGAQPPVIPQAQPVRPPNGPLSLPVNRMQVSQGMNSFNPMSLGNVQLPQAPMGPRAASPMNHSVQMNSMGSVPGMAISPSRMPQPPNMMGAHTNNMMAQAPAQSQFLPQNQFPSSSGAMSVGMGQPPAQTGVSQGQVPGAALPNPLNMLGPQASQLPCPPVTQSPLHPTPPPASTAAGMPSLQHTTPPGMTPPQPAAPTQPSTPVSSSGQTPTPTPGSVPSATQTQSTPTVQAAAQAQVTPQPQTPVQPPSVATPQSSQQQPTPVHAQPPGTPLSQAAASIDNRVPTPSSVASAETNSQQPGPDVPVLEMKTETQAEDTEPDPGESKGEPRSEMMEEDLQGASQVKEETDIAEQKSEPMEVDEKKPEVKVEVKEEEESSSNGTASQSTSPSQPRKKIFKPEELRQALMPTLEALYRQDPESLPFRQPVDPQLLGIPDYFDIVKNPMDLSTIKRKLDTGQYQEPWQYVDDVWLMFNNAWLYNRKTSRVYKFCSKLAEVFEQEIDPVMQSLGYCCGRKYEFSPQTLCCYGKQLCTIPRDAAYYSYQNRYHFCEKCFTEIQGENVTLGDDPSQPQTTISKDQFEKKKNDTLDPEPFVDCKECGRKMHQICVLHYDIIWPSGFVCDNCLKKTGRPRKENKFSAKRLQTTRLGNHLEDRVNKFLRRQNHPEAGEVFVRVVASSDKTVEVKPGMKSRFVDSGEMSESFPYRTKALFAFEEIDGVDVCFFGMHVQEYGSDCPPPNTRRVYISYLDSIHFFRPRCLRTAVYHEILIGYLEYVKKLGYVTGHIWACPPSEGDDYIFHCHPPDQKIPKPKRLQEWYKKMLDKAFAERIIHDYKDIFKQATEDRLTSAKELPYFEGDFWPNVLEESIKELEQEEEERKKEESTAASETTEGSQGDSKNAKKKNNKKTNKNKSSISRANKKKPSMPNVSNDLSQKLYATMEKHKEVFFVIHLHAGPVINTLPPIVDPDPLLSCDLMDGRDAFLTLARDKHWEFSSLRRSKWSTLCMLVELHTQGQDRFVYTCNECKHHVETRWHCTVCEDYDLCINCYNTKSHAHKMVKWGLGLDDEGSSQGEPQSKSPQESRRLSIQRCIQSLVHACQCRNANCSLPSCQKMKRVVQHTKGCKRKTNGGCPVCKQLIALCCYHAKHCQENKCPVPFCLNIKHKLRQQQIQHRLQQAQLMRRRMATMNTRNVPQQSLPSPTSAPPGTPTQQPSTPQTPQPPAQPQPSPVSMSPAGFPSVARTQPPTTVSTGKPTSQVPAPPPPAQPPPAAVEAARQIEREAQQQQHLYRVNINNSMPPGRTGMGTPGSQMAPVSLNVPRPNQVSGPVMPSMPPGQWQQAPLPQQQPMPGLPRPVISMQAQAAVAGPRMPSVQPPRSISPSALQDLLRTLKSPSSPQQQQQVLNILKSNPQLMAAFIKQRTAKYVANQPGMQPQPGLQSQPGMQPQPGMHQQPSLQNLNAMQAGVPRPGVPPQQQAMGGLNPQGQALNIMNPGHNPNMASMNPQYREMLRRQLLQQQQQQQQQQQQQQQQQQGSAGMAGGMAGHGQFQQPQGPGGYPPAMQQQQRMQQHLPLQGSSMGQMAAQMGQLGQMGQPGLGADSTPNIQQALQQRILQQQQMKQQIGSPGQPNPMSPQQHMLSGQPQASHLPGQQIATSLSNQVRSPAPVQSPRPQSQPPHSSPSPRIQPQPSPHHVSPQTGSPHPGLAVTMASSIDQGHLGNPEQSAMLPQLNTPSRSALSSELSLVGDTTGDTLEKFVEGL
Summary of the method: (§1)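 Dissociation constants from BROMOscan competition binding; mean and standard error of two independent trials.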

Homo sapiens [2] = species: Homo sapiens; test: Selectivity index, ratio of Kd for human full length p38-alpha (M1 to S360 residues) expressed in bacterial cells to Kd for human partial length BRD4 bromodomain 1 long isoform (N44 to E168 residues) expressed in bacterial cells; assay type: cell-based
[3] = target: T1, Bromodomain-containing protein 4; test: Binding affinity to human partial length BRD4 bromodomain 2 long isoform (K333 to E460 residues) expressed in bacterial expression system by BROMOscan assay; summary of the method: as §1
[4] = target: T1, Bromodomain-containing protein 4; test: Inhibition of biotinylated histone H4 peptide binding to BRD4 bromodomain 1 (44 to 168 residues) (unknown origin) after 60 mins by Alphascreen method
Homo sapiens [5] = species: Homo sapiens; test: Selectivity index, ratio of Kd for human full length p38-alpha (M1 to S360 residues) expressed in bacterial cells to Kd for human partial length BRD4 bromodomain 2 long isoform (K333 to E460 residues) expressed in bacterial cells; assay type: cell-based
[6] = target: Mitogen-activated protein kinase 14 (Homo sapiens, UniProt Q16539); test: Binding affinity to wild-type human full length p38-alpha (M1 to S360 residues) expressed in bacterial expression system by Kinomescan method
Chain of Mitogen-activated protein kinase 14 (Q16539 whole entry, the tested form may be a part): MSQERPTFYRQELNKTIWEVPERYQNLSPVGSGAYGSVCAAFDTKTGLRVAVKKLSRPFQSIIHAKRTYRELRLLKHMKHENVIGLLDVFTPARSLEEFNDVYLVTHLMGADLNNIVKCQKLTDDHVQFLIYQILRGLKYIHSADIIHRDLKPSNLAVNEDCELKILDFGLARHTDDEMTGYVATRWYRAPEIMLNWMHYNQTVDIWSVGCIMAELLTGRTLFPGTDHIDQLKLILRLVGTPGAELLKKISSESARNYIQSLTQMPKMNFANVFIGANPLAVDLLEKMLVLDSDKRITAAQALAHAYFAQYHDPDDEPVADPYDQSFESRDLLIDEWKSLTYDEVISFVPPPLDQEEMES
Summary of the method: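 Kd for p38α from KINOMEscan binding; mean and standard error of two independent trials.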

[7] = target: SWI/SNF-related matrix-associated actin-dependent regulator of chromatin subfamily A member 2 (Homo sapiens, UniProt P51531); test: Binding affinity to human partial length SMARCA2 (S1377 to Q1486 residues) expressed in bacterial expression system by BROMOscan assay; summary of the method: as §1
Chain of SWI/SNF-related matrix-associated actin-dependent regulator of chromatin subfamily A member 2 (P51531 whole entry, the tested form may be a part, canonical isoform): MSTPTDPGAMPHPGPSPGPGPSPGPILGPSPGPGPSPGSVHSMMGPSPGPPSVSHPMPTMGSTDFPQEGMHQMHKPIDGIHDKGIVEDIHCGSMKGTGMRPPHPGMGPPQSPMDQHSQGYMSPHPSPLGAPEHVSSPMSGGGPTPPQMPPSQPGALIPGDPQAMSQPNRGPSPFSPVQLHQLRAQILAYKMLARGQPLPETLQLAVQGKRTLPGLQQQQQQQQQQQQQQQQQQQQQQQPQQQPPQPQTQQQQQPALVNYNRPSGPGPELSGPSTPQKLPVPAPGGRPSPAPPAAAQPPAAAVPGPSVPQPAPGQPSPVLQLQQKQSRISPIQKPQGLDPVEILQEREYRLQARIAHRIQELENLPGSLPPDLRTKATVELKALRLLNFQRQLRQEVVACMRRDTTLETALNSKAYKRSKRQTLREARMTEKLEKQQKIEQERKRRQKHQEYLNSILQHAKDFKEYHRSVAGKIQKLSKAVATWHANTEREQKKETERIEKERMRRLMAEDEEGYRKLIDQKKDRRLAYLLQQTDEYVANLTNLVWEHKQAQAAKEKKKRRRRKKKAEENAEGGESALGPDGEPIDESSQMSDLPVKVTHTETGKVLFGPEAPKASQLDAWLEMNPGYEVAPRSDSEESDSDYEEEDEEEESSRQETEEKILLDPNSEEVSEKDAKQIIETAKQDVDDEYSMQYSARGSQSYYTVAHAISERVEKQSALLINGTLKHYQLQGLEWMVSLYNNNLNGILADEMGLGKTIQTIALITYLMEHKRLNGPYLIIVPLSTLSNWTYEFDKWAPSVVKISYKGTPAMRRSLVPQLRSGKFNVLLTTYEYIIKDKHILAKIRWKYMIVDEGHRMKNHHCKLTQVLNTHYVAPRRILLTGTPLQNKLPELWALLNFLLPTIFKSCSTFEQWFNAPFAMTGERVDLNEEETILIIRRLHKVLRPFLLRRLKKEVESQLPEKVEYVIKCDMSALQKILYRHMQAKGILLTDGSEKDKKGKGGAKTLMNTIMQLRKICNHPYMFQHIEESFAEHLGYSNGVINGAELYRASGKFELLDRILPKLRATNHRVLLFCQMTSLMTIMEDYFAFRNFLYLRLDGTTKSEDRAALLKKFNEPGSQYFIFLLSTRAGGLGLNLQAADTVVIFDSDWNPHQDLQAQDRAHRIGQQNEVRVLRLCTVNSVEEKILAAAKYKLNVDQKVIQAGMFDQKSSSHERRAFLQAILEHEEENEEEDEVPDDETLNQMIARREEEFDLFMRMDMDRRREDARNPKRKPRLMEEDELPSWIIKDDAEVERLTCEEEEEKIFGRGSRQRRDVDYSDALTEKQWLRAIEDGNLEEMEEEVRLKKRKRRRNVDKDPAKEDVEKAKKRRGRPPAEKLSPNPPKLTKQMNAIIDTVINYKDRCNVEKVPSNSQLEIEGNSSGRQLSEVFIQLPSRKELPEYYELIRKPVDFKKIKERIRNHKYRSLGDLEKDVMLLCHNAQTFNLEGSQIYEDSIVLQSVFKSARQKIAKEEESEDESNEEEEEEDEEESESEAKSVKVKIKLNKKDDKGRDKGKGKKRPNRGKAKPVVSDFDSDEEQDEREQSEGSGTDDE

[8] = target: T1, Bromodomain-containing protein 4; test: Binding affinity to human partial length BRD4 bromodomain 1 long isoform (N44 to E168 residues) expressed in bacterial expression system by BROMOscan assay; summary of the method: as §1
MM1.S = test: Antiproliferative activity against human MM1S cells assessed as reduction in cell viability after 69 hrs by Alamar blue assay; assay type: functional, cell-based
Summary of the method: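 MM.1S cell viability, read as EC50 from a nonlinear curve fit; mean ± SEM of three biological replicates, each run in three technical replicates.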

Homo sapiens [9] = species: Homo sapiens; test: Selectivity ratio of compound effect on human full length p38-alpha (M1 to S360 residues) expressed in bacterial cells over compound effect on human partial length BRD4 bromodomain 1 long isoform (N44 to E168 residues) expressed in bacterial cells; assay type: cell-based
[10] = target: T1, Bromodomain-containing protein 4; test: Inhibition of BRD4 bromodomain 1 in human MM1S cells assessed as decrease in c-MYC expression after 6 hrs by Western blot analysis; assay type: cell-based

| Compound | IC50 [1] [µM] | Kd [6] [µM] | EC50 (MM1.S) [µM] | further results |
| --- | --- | --- | --- | --- |
| Cc1cc(C)cc(Oc2nccc(-c3c(C(C)C)nnn3C3CCN(C(=N)N)CC3)n2)c1 | > 100 |  |  |  |
| Cc1cc(C)cc(Oc2cccc(-c3c(C)nnn3C3CCN(C(=N)N)CC3)n2)c1 |  | > 200 | > 50 | Kd (CREB-binding protein): > 100 µM; Ratio (Homo sapiens [2]): > 100; Kd [3]: 0.94 µM; IC50 [4]: 1.7 µM; Ratio (Homo sapiens [5]): > 100; Kd [7]: > 100 µM; Kd [8]: 1.1 µM |
| Cc1cc(C)cc(Nc2nccc(-c3c(-c4ccc(F)cc4)nnn3C3CCNCC3)n2)c1 |  | 0.0022 |  | Selectivity ratio (Homo sapiens [9]): > 10000 |
| Cc1cc(C)cc(Oc2nccc(-c3c(C4CCCC4)nnn3C3CCNCC3)n2)c1 | > 100 |  |  |  |
| Cc1cc(C)cc(Oc2nccc(-c3c(C(C)(C)C)nnn3C3CCNCC3)n2)c1 | > 100 |  |  |  |
| Cc1cc(C)cc(Oc2nccc(-c3c(C4CCCCC4)nnn3C3CCNCC3)n2)c1 | > 100 |  |  |  |
| CCCc1nnn(C2CCN(C(=N)N)CC2)c1-c1ccnc(Oc2cc(C)cc(C)c2)n1 | > 100 |  |  |  |
| Cc1cc(C)cc(Nc2cccc(-c3c(-c4ccc(F)cc4)nnn3C3CCNCC3)n2)c1 |  | 6.5 |  |  |
| Cc1cc(C)cc(Oc2cccc(-c3c(-c4ccc(F)cc4)nnn3C3CCNCC3)n2)c1 |  | 5 |  |  |
| Cc1cc(C)cc(Oc2cccc(-c3c(C)nnn3C3CCNCC3)n2)c1 |  |  | 2.9 |  |
| Cc1cc(C)cc(Oc2nccc(-c3c(-c4ccc(F)cc4)nnn3C3CCNCC3)n2)c1 | > 100 | 0.12 |  | IC50 [4]: 27 µM |
| Cc1cc(C)cc(Oc2nccc(-c3c(C)nnn3C3CCNCC3)n2)c1 | 11 |  | 6.6 | inhibition [10]: Active |
| Cc1cc(C)cc(Nc2cccc(-c3c(C)nnn3C3CCNCC3)n2)c1 | 3.9 |  | 6.3 | inhibition [10]: Active |
| Cc1cc(C)cc(Nc2cccc(-c3c(C)nnn3C3CCN(C(=N)N)CC3)n2)c1 |  | > 25 | > 50 | Kd (CREB-binding protein): 78 µM; Kd [3]: 2.1 µM; Kd [7]: > 100 µM; Kd [8]: 1.2 µM |
| Cc1cc(C)cc(Oc2nccc(-c3c(C)nnn3C3CCN(C(=N)N)CC3)n2)c1 |  |  | > 50 |  |
| Cc1cc(C)cc(Oc2cncc(-c3c(C)nnn3C3CCN(C(=N)N)CC3)c2)c1 | > 100 |  |  |  |

— ChEMBL document CHEMBL4364339, “Systematically Mitigating the p38α Activity of Triazole-based BET Inhibitors” (ACS Med Chem Lett, 2019)
